Here are results for one compound from ChEMBL document CHEMBL2057101, “Fluorocyclines. 2. Optimization of the C-9 side-chain for antibacterial activity and oral efficacy” (J Med Chem, 2012).

In brackets after ≈: the same amount, converted by molar mass.

For data set [1], the system named is Mus musculus. The data set can be described thus: Oral bioavailability in CD1 mouse at 30 mg/kg. The class given is ADME, organism-based. Conditions: mouse, in vivo, BLD = below limit of detection.
Data set [2] deals with Staphylococcus aureus. Description: Antibacterial activity against tetracycline-resistant Staphylococcus aureus isolate SA158 expressing TetK gene. The format is functional.
In data set [3] the test system is Staphylococcus aureus. Description: Antibacterial activity against Staphylococcus aureus ATCC 13709 infected in CD-1 mouse assessed as increase in survival at 30 mg/kg, po administered as single dose 1 hr post infection measured after 48 hrs post infection. The class given is functional. The method in brief: (§1)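 Mouse septicemia screen: S. aureus grown to log phase, diluted in 5% mucin to give 90% mortality within 48 h, inoculum 1.98 × 10⁶ CFU/mouse, 0.5 mL intraperitoneal into female CD-1 mice (18−20 g). Six mice per group. Single 30 mg/kg oral gavage or 3 mg/kg IV dose 1 h post infection. Infection controls received sterile water vehicle. Survival recorded at 48 h.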

For data set [4], the system named is Escherichia coli. Description: Antibacterial activity against Escherichia coli ATCC 25922 isolate 107. The class given is functional. The method, boiled down:
(§2)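 MIC by broth microdilution in liquid medium per CLSI, in cation-adjusted Mueller Hinton broth made fresh and held at 4 °C before testing. Horse blood (defibrinated) added to the medium where appropriate. Runs were accepted only when the comparator antibiotics and ATCC QC strains fell within their recommended ranges.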

The test system of data set [5] is Escherichia coli. The data set can be described thus: Antibacterial activity against Escherichia coli isolate EC155 expressing tetA gene. The class given is functional. The method, boiled down: as §2
Data set [6] deals with Staphylococcus aureus. The data set can be described thus: Antibacterial activity against tetracycline-resistant Staphylococcus aureus isolate SA161 expressing TetM gene. The format is functional. The method in brief:
(§3)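 Broth microdilution MIC following CLSI methods in cation-adjusted Mueller Hinton broth, prepared fresh and held at 4 °C before testing. Defibrinated horse blood added to the medium where appropriate. Runs accepted when quality control ranges for comparator antibiotics and ATCC QC strains were met.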

In data set [7] the test system is Staphylococcus aureus. Description: Antibacterial activity against tetracycline-susceptible Staphylococcus aureus ATCC 13709 Smith isolate SA100. The format is functional. The method, boiled down:
as §3

Data set [8] deals with Klebsiella pneumoniae. Description: Antibacterial activity against Klebsiella pneumoniae ATCC 13883. The format is functional. The method in brief:
as §2

Data set [9] deals with Staphylococcus aureus. Description: Antibacterial activity against Staphylococcus aureus ATCC 13709 infected in CD-1 mouse assessed as increase in survival at 3 mg/kg, iv administered as single dose 1 hr post infection measured after 48 hrs post infection. The format is functional. The method in brief: as §1
For data set [10], the system named is Streptococcus pneumoniae. The data set can be described thus: Antibacterial activity against tetracycline-resistant Streptococcus pneumoniae isolate 160 expressing tetM gene. The class given is functional.
For data set [11], the system named is Streptococcus pneumoniae. The data set can be described thus: Antibacterial activity against Streptococcus pneumoniae ATCC 49619 isolate 106. The class given is functional. The method in brief: as §2

In general, MIC refers to the least concentration at which growth counts as inhibited. Read a low MIC as inhibition by little substance.

Consider `CN(C)c1cc(NC(=O)CNC(C)(C)C)c(O)c2c1C[C@H]1C[C@H]3[C@H](N(C)C)C(O)=C(C(N)=O)C(=O)[C@@]3(O)C(O)=C1C2=O` [TIGECYCLINE], for which the F entry in [1] is on record as “BLD”. Moreover, the MIC in [2] came out at 0.063 µg/mL (≈ 0.108 µM); in [4], 0.125 µg/mL (≈ 0.213 µM); in [5], 0.5 µg/mL (≈ 0.854 µM); in data set [6], 0.13 µg/mL (≈ 0.222 µM); in data set [7], 0.063 µg/mL (≈ 0.108 µM); in data set [8], 0.125 µg/mL (≈ 0.213 µM). Also, the MIC in data set [10] and in data set [11] was 0.016 µg/mL (≈ 0.0273 µM) throughout. Also, the survival at 30 mg/kg in data set [3] was found to be 0%. Further, the survival at 3 mg/kg in data set [9] amounted to 100%.
